Read-outs that look alike come from different tables or passages of the source. Marks after values point to notes of the source that are not given here.
Columns and labels:
HeLa (cervix carcinoma) = experiment: Dark cytotoxicity, Trypan blue exclusion test; type: cell-based, human; conditions: read-out: IC50 (μM) ± S.E.M. HeLa, 48 h incubation
Summary of the method: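 HeLa cells were grown in DMEM with 10% FBS, 2 mM L-glutamine and penicillin/streptomycin at 37 °C. They were seeded at 0.5 × 10^6/mL in glass vials, given 24 h, then exposed for 48 h in the dark to test compound in distilled water at various concentrations. Cells were trypsinised, stained 5–15 min with 0.4% Trypan blue and counted by hemocytometer. […] IC50 was derived from at least three experiments, mean ± S.E.M.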

[1] = system: KCL-22 (chronic myeloid leukemia in blast crisis); conditions: read-out: IC50 (μM) ± S.E.M. KCL-22, dark; cited from earlier work
[2] = system: KCL-22 (chronic myeloid leukemia in blast crisis); experiment: Dark cytotoxicity, Trypan blue exclusion test; type: cell-based, human
[3] = system: human normal leukocytes (HNL); experiment: Cytotoxicity on normal cells, trypan blue exclusion assay; type: cell-based
KCL-22 cell line [4] = experiment: Comet assay; type: cell-based, human; conditions: for % DNA in tail, Mean ± S.E.M. / % DNA in tail, Median / L/H, Mean ± S.E.M. / L/H, Median / OTM, Mean ± S.E.M. / OTM, Median: KCL-22
Summary of the method: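 KCL-22 cells were treated 24 h after seeding for 2 h at three concentrations of test compound, with untreated cells as control. Cells were embedded in 0.5% low-melting agarose on slides precoated with 1% agarose and lysed 1 h at 4 °C (2.5 M NaCl, 100 mM EDTA, 10 mM Tris, 1% Triton X-100, pH 10). DNA was unwound 40 min (300 mM NaOH, 1 mM EDTA, pH >13), then electrophoresed at 4 °C for 25 min at 25 V, 300 mA. Slides were neutralised with 0.4 M Tris pH 7.5, stained with 20 μg/mL ethidium bromide, and ≥150 cells scored (50 per triplicate slide). Analysis was by Mann–Whitney test.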

KCL-22 cell line [5] = experiment: Flow cytometric cell cycle analysis; type: cell-based, human
Summary of the method: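 KCL-22 cells were exposed 24 h after seeding to three concentrations of test compound for 48 h. About 10^6 cells were fixed by dropwise addition of cold 70% ethanol on vortex, held overnight at 4 °C, and stored at −20 °C for up to a week. Cells were then washed twice in PBS and stained 30 min with 0.1 mg/mL RNase and 0.05 mg/mL propidium iodide. DNA content was read by flow cytometry, with doublets excluded by FSC/SSC. Phases were fitted with the Dean–Jett–Fox model.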

[6] = Lipophilicity by thin-layer chromatographic retention factor Rf; type: physicochemical; conditions: silica, 1:1:8 KNO3-saturated H2O:H2O:CH3CN
[7] = system: HeLa, HEP-3B, LN-308, MCF-7 and KCL-22 human cancer cell lines; experiment: Dose-dependent cytotoxicity curves in five cancer cell lines; type: cell-based; conditions: Fig. 3
HeLa cell line = experiment: Cytokinesis block micronucleus
KCL-22 cells [8] = experiment: Photo-induced cytotoxicity, vital dye exclusion test; type: cell-based, human
Summary of the method: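 After 24 h in glass vials, KCL-22 cells were preincubated 30 min with free-base porphyrin (distilled water) at various concentrations. They were then irradiated 25 min with a tungsten lamp (30 mW/cm2, 28,000 lx) through a 600–900 nm glass filter and incubated a further 48 h. Viable cells were counted by vital dye exclusion. Controls were dark-kept treated cultures and illuminated untreated cultures; Chlorin e6 was the positive control. IC50 came from dose–response curves, mean ± S.E.M.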

KCL-22 cells [9] = experiment: Dark toxicity of photosensitizers, vital dye exclusion test; type: cell-based, human; conditions: for IC50: read-out: IC50 (μM) ± S.E.M. Under dark
Summary of the method: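 KCL-22 cells were grown in RPMI-1640 with 10% FBS, 2 mM L-glutamine and penicillin/streptomycin at 37 °C, then seeded in glass vials for 24 h. Free-base porphyrin in distilled water was added at various concentrations, and cells were kept in the dark without illumination for 48 h. Viable cells were counted by vital dye exclusion, with viability as % of intact control. IC50 came from dose–response curves, mean ± S.E.M. of at least three experiments.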

KCL-22 cells [10] = conditions: read-out: IC50 (μM) ± S.E.M. Photo-induced; KCL-22, illumination; cited from earlier work
KCL-22 cells [11] = conditions: read-out: IC50 (μM) ± S.E.M. Under dark; KCL-22, dark; cited from earlier work

In the case of “5,10,15,20-tetra(4′-N-allylpyridyl)porphinato Ag(II) tetranitrate [AgTAll4PyP]”, the IC50 (HeLa (cervix carcinoma)) is listed as 26 ± 2.4 µM and the IC50 [1] is listed as 2.5 ± 1.1 µM.
For `C=CC[n+]1ccc(-c2c3nc(c(-c4cc[n+](CC=C)cc4)c4ccc([n-]4)c(-c4ccc(OCCCCCCCCCCCCCCCC)c(OC)c4)c4nc(c(-c5cc[n+](CC=C)cc5)c5ccc2[n-]5)C=C4)C=C3)cc1.O=[N+]([O-])[O-].O=[N+]([O-])[O-].O=[N+]([O-])[O-].[Ag+2]` [AgTriAll4PyMVanC16P, 5-Mono(3′-methoxy-4′-hexadecyloxyphenyl)-10,15,20-tri(4′-N-allylpyridyl) porphinato Ag(II) trinitrate], the “fold enhancement of cytotoxicity on metallation of H2TriAll4PyMVanC16P” value ([2]; KCL-22, dark) was 5 fold, the “toxicity on normal cells (HNL) as compared to cisplatin” value ([3]; HNL, trypan blue exclusion) was “significantly less toxic” and the “toxicity towards cancer (KCL-22) versus normal (HNL) cells” value ([3]; although not significant) was “higher towards cancer versus normal cells”. For the same compound, the “% DNA in tail, Mean ± S.E.M.” value (KCL-22 cell line [4]; concentration IC50, 2 h) was 9.36 ± 0.68%, the “% DNA in tail, Median” value (KCL-22 cell line [4]; concentration IC50, 2 h) was 7.14 ^* % and the “L/H, Mean ± S.E.M.” value (KCL-22 cell line [4]; concentration IC50, 2 h) was 1.34 ± 0.01. The “L/H, Median” value (KCL-22 cell line [4]; concentration IC50, 2 h) was 1.32 ^*, the “OTM, Mean ± S.E.M.” value (KCL-22 cell line [4]; concentration IC50, 2 h) was 5.63 ± 0.42 and the “OTM, Median” value (KCL-22 cell line [4]; concentration IC50, 2 h) was 4.12 ^*. The “% DNA in tail, Mean ± S.E.M.” value (KCL-22 cell line [4]; concentration IC50/5, 2 h) was 3.10 ± 0.20%, the “% DNA in tail, Median” value (KCL-22 cell line [4]; concentration IC50/5, 2 h) was 3.11 ^* % and the “L/H, Mean ± S.E.M.” value (KCL-22 cell line [4]; concentration IC50/5, 2 h) was 1.12 ± 0.01. For the same compound, the “L/H, Median” value (KCL-22 cell line [4]; concentration IC50/5, 2 h) was 1.12 ^*, the “OTM, Mean ± S.E.M.” value (KCL-22 cell line [4]; concentration IC50/5, 2 h) was 1.42 ± 0.08 and the “OTM, Median” value (KCL-22 cell line [4]; concentration IC50/5, 2 h) was 1.14 ^*. The “% DNA in tail, Mean ± S.E.M.” value (KCL-22 cell line [4]; concentration IC50/20, 2 h) was 1.74 ± 0.14%, the “% DNA in tail, Median” value (KCL-22 cell line [4]; concentration IC50/20, 2 h) was 1.74% and the “L/H, Mean ± S.E.M.” value (KCL-22 cell line [4]; concentration IC50/20, 2 h) was 1.08 ± 0.00. The “L/H, Median” value (KCL-22 cell line [4]; concentration IC50/20, 2 h) was 1.07, the “OTM, Mean ± S.E.M.” value (KCL-22 cell line [4]; concentration IC50/20, 2 h) was 0.93 ± 0.06 and the “OTM, Median” value (KCL-22 cell line [4]; concentration IC50/20, 2 h) was 0.58. The “DNA damage (Comet assay)” value (KCL-22 cell line [4]; concentrations IC50/5 and IC50, KCL-22, 2 h after application) was “induce the breakage of DNA molecule”, the “DNA damage (Comet assay)” value (KCL-22 cell line [4]; low (IC50/20) concentration, KCL-22, 2 h) was “no effect” and the “number of cells in G2 phase” value (KCL-22 cell line [5]; KCL-22, 48 h) was “not changed”. The S-phase cell number (KCL-22 cell line [5]; KCL-22, IC50/2, IC50, IC60, 48 h) was “significantly increased”, the “cells in G1 phase” value (KCL-22 cell line [5]; KCL-22, IC50 or IC60 concentration, 48 h) was “statistically significant reduction” and the “lipophilicity, TLC retention factor Rf, compared to tetracationic analog” value [6] was “gained significantly in lipophilicity”. The “concentration at which toxicity starts” value [7] was ~ 1 μM, the “MN (micronucleus) formation in binucleate cells” value (HeLa cell line; all concentrations applied, from IC50/5 to IC60, HeLa) was “did not induce MN formation” and the “CBPI (cytokinesis block proliferation index)” value (HeLa cell line; concentration IC50, HeLa) was 1.33 ± 0.002. The “CBPI, % of negative control” value (HeLa cell line; concentration IC50, HeLa) was 91%, the “CBPI, % of negative control” value (HeLa cell line; concentration IC50/2, HeLa) was 94% and the “CBPI (cytokinesis block proliferation index)” value (HeLa cell line; concentration IC50/2, HeLa, listed as Ag porphyrin) was 1.37 ± 0.004. The “CBPI (cytokinesis block proliferation index)” value (HeLa cell line; concentration IC50/2, HeLa, listed as Amphiphilic Ag porphyrin) was “no effect”, the “CBPI, % of negative control” value (HeLa cell line; concentration IC50/5, HeLa) was 97% and the “CBPI (cytokinesis block proliferation index)” value (HeLa cell line; concentration IC50/5, HeLa, listed as Ag porphyrin) was 1.42 ± 0.034. The “CBPI (cytokinesis block proliferation index)” value (HeLa cell line; concentration IC50/5, HeLa, listed as Amphiphilic Ag porphyrin) was “no effect”, the “CBPI (cytokinesis block proliferation index)” value (HeLa cell line; concentration IC60, HeLa) was 1.20 ± 0.002 and the “CBPI, % of negative control” value (HeLa cell line; concentration IC60, HeLa) was 82%.
For `C=Cc1c(C)c2cc3nc(c(CC(=O)O)c4[nH]c(cc5nc(cc1[nH]2)C(C)=C5CC)c(C)c4C(=O)O)[C@@H](CCC(=O)O)[C@@H]3C` [Chlorin e6, reference compound], the IC50 (KCL-22 cells [8]; Homo sapiens, KCL-22, read-out: IC50 (μM) ± S.E.M. Photo-induced) was 4 ± 0.2 µM and the IC50 (KCL-22 cells [9]; Homo sapiens, KCL-22, 48 h) was over 50 µM.
For `N.N.[Cl][Pt][Cl]` [Cisplatin, cisplatin, reference compound], the “concentration at which toxicity starts” value [7] was ~ 0.2 μM.
For `C=CC[n+]1ccc(-c2c3nc(c(-c4cc[n+](CC=C)cc4)c4ccc([nH]4)c(-c4cc[n+](CC=C)cc4)c4nc(c(-c5cc[n+](CC=C)cc5)c5ccc2[nH]5)C=C4)C=C3)cc1` [H2TAll4PyP, 5,10,15,20-tetra(4′-N-allylpyridyl)porphyrin tetrabromide], the IC50 (KCL-22 cells [10]) is given as 50 µM and the IC50 (KCL-22 cells [11]) is given as over 1600 µM.
For `C=CC[n+]1ccc(-c2c3nc(c(-c4cc[n+](CC=C)cc4)c4ccc([nH]4)c(-c4ccc(OCCCCCCCCCCCCCCCC)c(OC)c4)c4nc(c(-c5cc[n+](CC=C)cc5)c5ccc2[nH]5)C=C4)C=C3)cc1.[Br-].[Br-].[Br-]` [H2TriAll4PyMVanC16P, 5-Mono(3′-methoxy-4′-hexadecyloxyphenyl)-10,15,20-tri(4′-N-allylpyridyl) porphine tribromide], the “fold by which IC50 upon illumination is lower than IC50 under the dark” value (KCL-22 cells [8]; KCL-22) was “more than 35 fold”, the “fold more phototoxic than Chlorin e6” value (KCL-22 cells [8]; KCL-22, illumination) was 5 fold and the “fold increase in cytotoxicity over tetracationic analog H2TAll4PyP” value (KCL-22 cells [9]; KCL-22, dark) was “more than 60 fold”. The IC50 (KCL-22 cells [9]; KCL-22, dark, 48 h) was 25 ± 2 µM and the “lipophilicity, TLC retention factor Rf, compared to tetracationic analog” value [6] was “gained dramatically in lipophilicity”.
With `O=[N+]([O-])[O-].[Ag+]` [Silver nitrate] the “toxicity on KCL-22 cell line” value ([2]; at up to 20 μM concentration, data not shown) was “no toxicity”.
